This is a sample that favours compounds with a hit; in the whole collection about 4% have one here.
Cl transport mod: KCC2 (human) Cl- transport modulation; B-score of Tl+ flux slope (higher = more flux/activation; lower = inhibition) at 10 µM; actives 2.2% (n = 190,000); KCC2 cells, thallium flux FluoZin-2 fluorescence;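 active means thallium flux slope and its plate-corrected score both differing from the plate sample mean at a set confidence after two filtering rounds, in either direction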;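 further: slope of fluorescence scaled to starting intensity during 10 to 20 s after thallium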
MT stabilize HCS: microtubule stabilization, imaging screen. HeLa tubulin immunostaining HCS, 24 h; share of cells brighter than vehicle mean+2SD. actives 0.83% (n = 200,000). % tubulin-high responders, % at 10 µM. AID 2205;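 active means plate Z-score above 3 for both tubulin-high and condensed-nucleus cell shares, with cell loss under 80%, at 10 µM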;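 further: anti alpha tubulin signal scored within the nucleus-defined area of each cell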
WT yeast gro inh: growth inhibition of WT yeast, mitochondrial fusion screen; actives 2.1% (n = 190,000); AID 1362; mitochondrial fusion phenotypic screen, WT strain; inhibition, % at 10 µM; in the data active means inhibition above about 58%; tested in S. cerevisiae
Pf gametocyte: inhibitors of late stage P. falciparum gametocyte viability | P. falciparum stage V gametocytes, ATP luminescence, 24 h | inhibition, % at 10.9 µM | actives 0.065% (n = 150,000) | AID 743093;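 active means inhibition above the mean plus 3 SD of compounds within the control limits, set per campaign, cut at about 38% in these data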;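 further: 0% = DMSO wells and 100% = medium only without gametocytes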
bCat nuc transl: alters nuclear translocation of beta-catenin in HeLa cells; immunofluorescence imaging; actives 0.3% (n = 190,000); nuclear translocation activity, % at 5 µM;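 active means nuclear translocation activity above 50% at 5 µM, with a well cell count of 50 or more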;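 further: per-cell ratio of nuclear to cytoplasmic median beta-catenin stain intensity; plate controls were DMSO negative control for no effect and GSK-3 inhibitor IX positive control for full effect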
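Signal – beta-catenin immunofluorescence imaging with DAPI · Test system – human HeLa cell line · Dosing – 5 µM primary single dose, 0.1% DMSO, 0.02–20 µM confirmation series · Measure – % activation, nuclear-to-cytoplasmic median beta-catenin signal ratio per cell · Incubation – 24 h compound exposure at 37°C, 5% CO2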
* hit, by the source's call; / = no result shown.

SMILES	Cl transport mod	MT stabilize HCS	WT yeast gro inh	Pf gametocyte	bCat nuc transl
CCOc1ccc2c(c1)-c1c(ssc1=S)C(C)(C)N2C(=O)c1ccco1	-1.2	13	37	-2	68*
CCOC(=O)C1=NNC2(c3ccc(Cl)cc3)C(=O)N(c3ccc(C)cc3)C(=O)C12 (stereo unspecified)	0.15	6	3	-6	0
CCCCNc1cc(C)nc(NCc2ccccc2)n1	0.064	10*	55	/	38
Cn1c(C(=O)NCCCN2CCOCC2)cc2c(=O)n(C)c3ccccc3c21	-0.75	2	4	/	/
CCC(CC)C(=O)c1c[nH]c(C(=O)OC)c1	2.2	2	6	/	2
O=C(N/N=C/c1cccs1)C1COc2ccccc2O1 (stereo unspecified)	1.1	40*	6	/	11
Cc1cnc(C(=O)OCC(=O)Nc2ccc(C)c(S(=O)(=O)N3CCCCC3)c2)cn1	-0.58	4	-6	/	1
Fc1cccc(NC(=S)NCCc2ccccc2)c1	-0.64	2	33	/	1
Cc1ccccc1NC1=NC(=S)N(c2ccccc2)C12CCOC(C)(C)C2 (stereo unspecified)	26*	3	-20	-17	-1
Cc1cccc(C)c1OCC(=O)N/N=C/c1ccc2c(c1)OCO2	0.23	32*	18	7	82*
c1ccc(Cc2nnc(-c3ccccc3)o2)cc1	14*	3	0	-1	/
CC(=O)Nc1ccc(C(=O)OCc2ccc(Cl)cc2)cc1	-0.59	1	-9	13	1
CN(C)CCCNC(=S)N(CCO)Cc1cc2cc3c(cc2[nH]c1=O)OCO3	/	/	/	4	/
CCNC(=S)N/N=C/c1sccc1C	1.5	2	9	/	-3
Cc1ccc(NC2=C/C(=N/S(=O)(=O)c3cccs3)c3ccccc3C2=O)cc1	1	5	55	/	2
Oc1ccc(Cl)cc1-c1cc(-c2ccccc2)n[nH]1	0.7	2	59*	/	3
CCCCc1ccc(NC(=S)NCc2cccc(OC)c2)cc1	-1.4	2	66*	-10	0
COc1ccccc1/C=C/C(=O)NC(=S)N(C)C1CCCCC1	9.8*	2	22	-16	/
Cc1ccc(Cn2nnc3c(=O)n(CC(=O)c4ccccc4)cnc32)cc1	-3.2	6	8	/	-1
COc1cc(Oc2ccccc2)nc(N)n1	/	/	/	-7	/
COc1cccc(NC(C)C(=O)Nc2cc([N+](=O)[O-])ccc2Cl)c1 (stereo unspecified)	-2.2	5	-3	/	/
COc1cc(OC)cc(C(=O)N2CCC(n3c(C)nc4cc(F)ccc43)CC2)c1	-0.05	4	69*	-15	-1
O=C(c1ccco1)N1CCN(Cc2nc(-c3cccs3)no2)CC1	/	2	2	-20	1
O=C(O)CSc1ccnc2cc(Cl)ccc12	0.89	/	/	-2	0
CCOc1ncccc1C(=O)N1CCN(c2cccc(C)c2C)CC1	-0.63	11*	10	1	186*
SMILES	Cl transport mod	MT stabilize HCS	WT yeast gro inh	Pf gametocyte	bCat nuc transl
COc1ccc(S(=O)(=O)N2CCCC2C(=O)Nc2ccc(O)cc2)cc1 (stereo unspecified)	-0.14	2	7	/	1
Nn1c(Cc2cccc3ccccc23)nnc1SCCOc1ccc(Br)cc1	-1.7	2	68*	/	0
CC1O[C@@H](O[C@H](C)CC[C@@H](C)O[C@H]2OC(C)[C@@H](O)C[C@H]2O)C(O)C[C@H]1O (stereo partly specified)	/	/	/	-11	/
Cc1cccc(NS(=O)(=O)c2ccc(C3CCCCC3)cc2)c1	-0.78	2	74*	-10	7
Cc1cc(C)n2nc(CC(=O)NCc3ccc(F)cc3)nc2n1	-0.41	3	2	/	-2
CC(Cc1ccccc1)NC(=O)/C=C/c1ccc([N+](=O)[O-])cc1 (stereo unspecified)	-3.1	1	1	/	-1
COC(=O)C1(Cc2ccc(O)cc2)OC(=O)C(O)=C1c1ccc(O)cc1 (stereo unspecified)	-0.16	/	/	/	0
O=c1c(-c2nc3ccccc3s2)cccn1Cc1ccc(Cl)c(Cl)c1	/	0	42	-3	-1
COc1ccc2nc3oc(C(=O)N4CCN(c5cccc(C(F)(F)F)c5)CC4)cc3cc2c1	/	13*	3	13	19
Cc1ccc(C(C)C)c(OCCNC(=S)Nc2cccc3ccccc23)c1	/	2	72*	/	0
O=C(N/N=C/c1ccco1)c1ccc(Br)o1	0.55	3	-10	/	-1
C=CCn1c(SCC(=O)Nc2cccnc2Cl)nnc1-c1ccccc1F	/	5	-2	10	4
O=C(c1cccs1)N(Cc1nc2sc3c(c2c(=O)[nH]1)CCCC3)C1CCCC1	-0.14	5	61*	/	1
CN(C)S(=O)(=O)c1ccc(C(=O)Nc2nnc(SCc3cccc(F)c3)s2)cc1	0.7	3	10	8	-7
O=C(CCNc1n[nH]c(=O)[nH]c1=O)N/N=C/c1ccc(C(F)(F)F)cc1	-0.15	1	-1	3	2
FC(F)(F)c1cccc(CN2CCC(c3cc(-c4cccs4)n[nH]3)CC2)c1	-0.073	29*	21	3	0
COc1cc(C2C3=C(CCCC3=O)Nc3ccc4ncccc4c32)ccc1O (stereo unspecified)	-1.1	33*	4	-9	0
Cc1c(C(=O)C(=O)N2c3ccc(F)cc3CCC2C)c2ccccc2n1C (stereo unspecified)	-0.074	6	-7	/	68*
O=C(CSc1nnc(CCc2ccccc2)n1-c1ccc(Cl)cc1)c1ccccc1	-0.25	5	67*	/	1
Cc1nc(SCC(=O)NCc2ccco2)c2c3c(sc2n1)CCCC3	-0.028	7	-5	/	-1
O=C(NC(=S)Nc1ccc(N2CCCCC2)cc1)c1ccco1	72*	1	11	/	/
O=C1C=C(NC(=O)Nc2ccc(Cl)c(Cl)c2)CCC1	/	3	80*	-7	-3
CCOC(=O)c1c2ccc(OCC(=O)N/N=C/c3ccc(Cl)cc3)cc2n2ccccc12	0.43	15	0	/	-2
N=C(N)c1ccc(OCCCCCOc2ccc(C(=N)N)cc2)cc1	0.17	3	76*	/	-1
COc1ccc(-n2c(SCc3cn4c(C)cccc4n3)nc3ccccc3c2=O)cc1OC	-0.37	4	-6	0	-3
SMILES	Cl transport mod	MT stabilize HCS	WT yeast gro inh	Pf gametocyte	bCat nuc transl
COc1ccc(OC)c(-c2cc(C(=O)Nc3c(C)nn(Cc4ccc(Cl)cc4)c3C)no2)c1	/	5	46	/	0
O=c1c2ccccc2nc(SCc2ccccc2Cl)n1Cc1ccccc1	/	2	69*	-9	-1
NC(=O)c1ccc(NC(=O)CCCN2C(=O)c3ccccc3C2=O)cc1	0.55	1	63*	-7	-3
CCOC(=O)COc1c(Cl)cc(/C=C2\N=C(C)OC2=O)cc1OC	/	/	/	-26	/
COc1ccc(NC(=O)CN2CCC(n3c(C)nc4cc(F)ccc43)CC2)c(OC)c1	/	3	10	/	-1
Cc1ccc2nc(-c3cccc(NS(C)(=O)=O)c3)cc(-c3ccccc3)c2c1	-0.34	5	94*	-24	-1
COc1ccccc1Nc1nc(-c2c(C)nc3ncccn23)cs1	/	15*	12	7	4

Source: PubChem BioAssay (several laboratories)
